Source: publication PMC3053384 (Pediatric blood & cancer, 2010)
Like-named read-outs stand apart in the source and are kept apart here. Marks after values point to notes of the source that are not given here.

Experiments:
[1] = Pediatric phase 1 trial: plasma pharmacokinetics after first dose; set-up: species or system human; settings: in vivo
[2] = biological target: kinesin spindle protein (KSP/HsEg5); settings: read-out: binding constant, Ki; cited from earlier work
[3] = cited from earlier work
[4] = tested on: recurrent or refractory solid tumors; experiment: Pediatric phase 1 trial: tumor response; assay type: in vivo, human
Method in brief: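 Children with recurrent or refractory solid tumors received the test compound as a 1-hour IV infusion on days 1, 8 and 15 of each 28-day course, at 5, 7, 9 or 12 mg/m2/dose. The compound was diluted in 5% dextrose in water to a final ≤ 150 μg/mL. Patients with haematologic DLT continued at the next lower dose level. Radiographic response was assessed by NCI RECIST.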

[5] = tested on: Ewing sarcoma, Wilms tumor, glioblastoma, rhabdoid tumor and acute lymphoblastic leukemia xenografts; settings: cited from earlier work
[6] = tested on: adult tumors (breast, ovarian and other cancers); settings: 18 mg/m^2 once every 21 days; cited from earlier work
[7] = Pediatric phase 1 trial: toxicity, DLT and MTD; assay type: in vivo, human; settings: for No. of patients with DLT: first course; for No. of courses with Grade 3 Anemia / No. of courses with Grade 3 Lymphopenia / No. of courses with Grade 3 Neutropenia / No. of courses with Grade 3 Thrombocytopenia / No. of courses with Grade 4 Anemia / No. of courses with Grade 4 Lymphopenia / No. of courses with Grade 4 Thrombocytopenia / No. of courses with Grade 4 Neutropenia: independent of frequency or attribution; for No. of courses with Grade 4 Neutropenia: dose-limiting
[8] = 12 mg/m^2 dose level, of 6 evaluable
[9] = Course 1 (19 courses), non-dose-limiting, related to protocol therapy
[10] = Courses 2-7 (15 courses), non-dose-limiting, related to protocol therapy

Cc1ccc(C(=O)N(CCCN)[C@@H](c2nc3cc(Cl)ccc3c(=O)n2Cc2ccccc2)C(C)C)cc1 [ispinesib, Ispinesib]
dose dependence of terminal t1/2 ([1]; human): independent of dose
volume of distribution at steady state (Vss), median ([1]; human): 84 L/m^2
volume of distribution at steady state (Vss), range ([1]; human): 23-193 L/m^2
Clearance ([1]; human, 5 mg/m2): 5.3 L/hr/m^2
Cmax ([1]; human, 5 mg/m2, Cmax): 145 ng/mL
half-life ([1]; human, 5 mg/m2, t1/2): 9 h
half-life ([1]; human, 7 mg/m2, t1/2): 14 h
Clearance ([1]; human, 12 mg/m2): 13.5 L/hr/m^2
Vss ([1]; human, 12 mg/m2): 193 L/m^2
Cmax ([1]; human, 12 mg/m2, Cmax): 149 ng/mL
half-life ([1]; human, 12 mg/m2, t1/2): 13 h
Cmax ([1]; human, iv, 5 mg/m2, Cmax): 86 ng/mL
half-life ([1]; human, iv, 5 mg/m2, t1/2): 44 h
Cmax ([1]; human, iv, 7 mg/m2, Cmax): 244 ng/mL
half-life ([1]; human, iv, 7 mg/m2, t1/2): 32 h
Cmax ([1]; human, iv, 12 mg/m2, Cmax): 204 ng/mL
half-life ([1]; human, iv, 12 mg/m2, t1/2): 8 h
half-life ([1]; human, terminal elimination half-life (t1/2), median): 16 h
half-life ([1]; human, terminal elimination half-life (t1/2), range): 8 to 44 h
Clearance ([1]; 5 mg/m2): 3.0 L/hr/m^2
Clearance ([1]; 7 mg/m2): 1.2 L/hr/m^2
Vss ([1]; 7 mg/m2): 51 L/m^2
Clearance ([1]; 12 mg/m2): 7.1 L/hr/m^2
Vss ([1]; 12 mg/m2): 83 L/m^2
Ki [2]: 0.6 nM
maximum tolerated dose (MTD) ([3]; adult patients with breast cancer, day 1 and day 15 every 28 days): 12 mg/m^2
maximum tolerated dose (MTD) ([3]; adult patients with solid tumors, day 1, 2 and 3 every 21 days): 6 mg/m^2
maximum tolerated dose (MTD) ([3]; adult patients with solid tumors, weekly x 3 every 28 days): 7 mg/m^2/dose
maximum tolerated dose (MTD) ([3]; adults with acute leukemia, days 1, 2 and 3 every 21 days): 10 mg/m^2/dose
recommended adult phase II dose ([3]; adults, weekly x 3 every 28 days): 7 mg/m^2/dose
complete courses of therapy with stable disease ([4]; 7 mg/m^2 dose level, ependymoblastoma): 7 courses
complete courses of therapy with stable disease ([4]; 9 mg/m^2 dose level, alveolar soft part sarcoma): 5 courses
complete courses of therapy with stable disease ([4]; 12 mg/m^2 dose level, anaplastic astrocytoma): 4 courses
objective tumor responses ([4]; 24 pediatric patients evaluable for response): no objective tumor responses
in vivo anti-tumor activity [5]: high level of in vivo anti-tumor activity
activity in other adult tumor indications [6]: No significant activity
No. of patients with DLT ([7]; 5 mg/m^2/dose, 3 evaluable patients): 0
No. of patients with DLT ([7]; 9 mg/m^2/dose, 6 evaluable patients): 1
No. of patients with DLT ([7]; 12 mg/m^2/dose, 6 evaluable patients): 3
patients with dose-limiting hyperbilirubinemia (grade 3) [7, 8]: 1/6
patients with dose-limiting neutropenia (grade 4) [7, 8]: 2/6
pediatric MTD higher than recommended adult phase II dose ([7]; 9 vs 7 mg/m^2/dose): ~30%
No. of courses with Grade 3 Anemia ([7]; Course 1 (19 courses)): 1
No. of courses with Grade 3 Lymphopenia ([7]; Course 1 (19 courses)): 2
No. of courses with Grade 3 Neutropenia ([7]; Course 1 (19 courses)): 5
No. of courses with Grade 3 Thrombocytopenia ([7]; Course 1 (19 courses)): 1
No. of courses with Grade 4 Anemia ([7]; Course 1 (19 courses)): 0
No. of courses with Grade 4 Lymphopenia ([7]; Course 1 (19 courses)): 1
No. of courses with Grade 4 Thrombocytopenia ([7]; Course 1 (19 courses)): 0
No. of courses with Grade 4 Neutropenia ([7]; Course 1 (19 courses)): 3 ^*
No. of courses with ALT toxicity, Grade 3 [7, 9]: 1
No. of courses with ALT toxicity, Grades 1 and 2 [7, 9]: 3
No. of courses with AST toxicity, Grade 3 [7, 9]: 1
No. of courses with AST toxicity, Grades 1 and 2 [7, 9]: 2
No. of courses with Alkaline phosphatase toxicity, Grade 3 [7, 9]: 0
No. of courses with Alkaline phosphatase toxicity, Grades 1 and 2 [7, 9]: 2
No. of courses with Constipation, Grade 3 [7, 9]: 0
No. of courses with Constipation, Grades 1 and 2 [7, 9]: 2
No. of courses with Diarrhea, Grade 3 [7, 9]: 0
No. of courses with Diarrhea, Grades 1 and 2 [7, 9]: 2
No. of courses with Electrolyte abnormality, Grade 3 [7, 9]: 0
No. of courses with Electrolyte abnormality, Grades 1 and 2 [7, 9]: 4
No. of courses with Fatigue, Grade 3 [7, 9]: 0
No. of courses with Fatigue, Grades 1 and 2 [7, 9]: 3
No. of courses with Hyperbilirubinemia, Grade 3 [7, 9]: 1
No. of courses with Hyperbilirubinemia, Grades 1 and 2 [7, 9]: 1
No. of courses with Hypoalbuminemia, Grade 3 [7, 9]: 0
No. of courses with Hypoalbuminemia, Grades 1 and 2 [7, 9]: 3
No. of courses with Nausea, Grade 3 [7, 9]: 0
No. of courses with Nausea, Grades 1 and 2 [7, 9]: 4
No. of courses with Vomiting, Grade 3 [7, 9]: 0
No. of courses with Vomiting, Grades 1 and 2 [7, 9]: 3
No. of courses with Grade 3 Anemia ([7]; Courses 2-7 (15 courses)): 0
No. of courses with Grade 3 Lymphopenia ([7]; Courses 2-7 (15 courses)): 2
No. of courses with Grade 3 Neutropenia ([7]; Courses 2-7 (15 courses)): 1
No. of courses with Grade 3 Thrombocytopenia ([7]; Courses 2-7 (15 courses)): 0
No. of courses with Grade 4 Anemia ([7]; Courses 2-7 (15 courses)): 0
No. of courses with Grade 4 Lymphopenia ([7]; Courses 2-7 (15 courses)): 0
No. of courses with Grade 4 Thrombocytopenia ([7]; Courses 2-7 (15 courses)): 0
No. of courses with Grade 4 Neutropenia ([7]; Courses 2-7 (15 courses)): 1 ^*
No. of courses with ALT toxicity, Grades 1 and 2 [7, 10]: 0
No. of courses with AST toxicity, Grades 1 and 2 [7, 10]: 0
No. of courses with Alkaline phosphatase toxicity, Grades 1 and 2 [7, 10]: 0
No. of courses with Constipation, Grades 1 and 2 [7, 10]: 0
No. of courses with Diarrhea, Grades 1 and 2 [7, 10]: 0
No. of courses with Electrolyte abnormality, Grades 1 and 2 [7, 10]: 0
No. of courses with Fatigue, Grades 1 and 2 [7, 10]: 1
No. of courses with Hyperbilirubinemia, Grades 1 and 2 [7, 10]: 0
No. of courses with Hypoalbuminemia, Grades 1 and 2 [7, 10]: 0
No. of courses with Nausea, Grades 1 and 2 [7, 10]: 1
No. of courses with Vomiting, Grades 1 and 2 [7, 10]: 1
maximum tolerated dose (MTD) and recommended phase II dose ([7]; children with solid tumors, 1-hour iv infusion weekly x 3 every 28 days): 9 mg/m^2/dose
primary dose-limiting adverse events ([7]; pediatric patients): neutropenia and hepatotoxicity
reversibility of neutropenia ([7]; pediatric patients): rapidly reversible
tolerability ([7]; pediatric patients, 9 mg/m^2/dose weekly x 3 every 28 days): well tolerated
tolerability ([7]; pediatric patients, 5-12 mg/m^2/dose weekly x 3 every 28 days): generally well tolerated
